High-throughput results as filed in PubChem.
HCT116 PTEN-null – growth suppressors of cells with PTEN tumor suppressor deletion. HCT116 PTEN-null viability, CellTiter-Glo, 60 h; stronger effect = lower value. viability, % at 10 µM. 140,000 tested, 1.2% active;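 active = viability at or below a set limit, 4 SD under the median of all tested compounds, cut at about 3.7% in these data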;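 also: PTEN knockout HCT116 line with beta catenin targeted HCT116 as companion control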
PMI act – phosphomannose isomerase (human) activation | 190,000 tested, 0.005% active | activation factor at 20 µM | P34949 | AID 1214 | purified human PMI, coupled resazurin fluorescence, 20 min; stronger effect = higher value; 1 = vehicle control, 0 substrate-free wells;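 active = activation factor of 2 or more at 20 µM, relative to plate controls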
Target sequence (P34949 whole entry, looked up): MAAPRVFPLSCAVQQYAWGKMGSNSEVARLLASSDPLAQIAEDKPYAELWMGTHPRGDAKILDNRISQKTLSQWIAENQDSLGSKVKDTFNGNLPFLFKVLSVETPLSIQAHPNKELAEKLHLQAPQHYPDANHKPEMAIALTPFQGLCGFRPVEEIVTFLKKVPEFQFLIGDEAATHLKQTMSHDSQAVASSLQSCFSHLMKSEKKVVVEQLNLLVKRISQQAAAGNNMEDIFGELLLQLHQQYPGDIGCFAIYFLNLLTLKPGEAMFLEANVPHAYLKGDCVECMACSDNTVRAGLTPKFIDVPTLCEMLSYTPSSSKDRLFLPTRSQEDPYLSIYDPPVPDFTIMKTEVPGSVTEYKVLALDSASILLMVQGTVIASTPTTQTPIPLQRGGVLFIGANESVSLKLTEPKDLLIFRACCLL
HCT116 bCat-KO – beta-catenin-lacking colon tumor cell growth suppression. HCT116 beta-catenin knockout viability, CellTiter-Glo, 60 h; stronger effect = lower value. viability, % at 10 µM. 140,000 tested, 1.5% active. AID 818;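 active = viability at or under a set limit, the compound median less 4 SD, cut at about 6% in these data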;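 also: 0% = Hyamine 1622 control at 20 µM and 100% = untreated cell control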
L major viab – reduces viability of Leishmania major promastigotes. resazurin fluorescence viability. inhibition, % at 10 µM. 200,000 tested, 9% active. AID 1063; in the data active = inhibition above about 50%;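 also: promastigotes grown with compound for 44 hours at 28 °C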
PMI act satM6P – PMI (human) activation, high substrate; P34949; coupled PMI enzyme assay, resazurin fluorescence, 20 min; stronger effect = higher value; 1 = untreated enzyme, 0 = substrate-free blank; activation factor at 20 µM; 190,000 tested, 0.34% active;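 active = activation factor of 2 or more at 20 µM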
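Material: human phosphomannose isomerase with PGI, G6PDH, diaphorase coupling enzymes; amount: PMI at 15 ng/mL final; also added: Mannose-6-phosphate 1.0 mM (near-saturating) plus 0.22 mM NADP+; incubation: enzyme reaction with compound 20 min at room temperature; signal: resorufin fluorescence (Ex 544/Em 590 nm) from resazurin via diaphorase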
Active calls of the source: *; / = no result shown. Only some compounds are listed: those with a hit (about 9.6% of all), similar ones and a draw of the others.

SMILES	HCT116 PTEN-null	PMI act	HCT116 bCat-KO	L major viab	PMI act satM6P
CCc1cc(SC#N)cc(CC)c1NC(=O)CCl	1.6*	1.3	1.9*	20	1.2
CCCCc1nc(N2CCOCC2)c(C#N)c2c1COC(C)(C)C2	79	0.9	78	3	0.9
O=C(c1ccco1)N1CCN(c2ncnc3scc(-c4ccc(F)cc4)c23)CC1	76	0.9	84	78*	1
COc1ccc(N2C(=O)C3[C@@H](C2=O)C2(Cl)C(Cl)=C(Cl)C3(Cl)C2(OC)OC)cc1 (some centres not stated)	95	0.8	89	-2	0.9
CCC/C(=N/NC(=O)c1ccccc1Cl)c1ccccc1	/	1	/	95*	1
Cc1cc2c(cc1C)CSC(c1ccc(O)cc1)SC2	89	0.9	91	10	1
CCOc1ccc(C(C)=O)cc1COc1ccc(-n2cnnn2)cc1	89	0.9	87	-7	1
CC(C)Oc1ccc(C(=O)Nc2cccc3cccnc23)cc1	/	0.9	/	-7	0.9
Cc1ccc[n+](C(C)C(=O)Nc2ccc(C)c([N+](=O)[O-])c2)c1 (configuration not stated)	90	1	90	-4	1
Cc1cccc(NC(=S)N2CCN(Cc3ccc4c(c3)OCO4)CC2)c1C	92	0.9	89	90*	0.9
CC(C)(C)NC(=O)C(=O)NCCC1=CCCCC1	100	1	101	-9	1
COCCNC(=O)CN(C(=O)CCC(=O)Nc1nccs1)c1ccccc1OC	126	1.1	105	1	1.1
CCCCNC1=CC(=O)C(=O)c2ccccc21	/	/	/	100*	/
COc1cc(/C=C2/SC(=S)NC2=O)ccc1OS(=O)(=O)c1ccc(C)cc1	64	0.6	77	11	0.8
Cn1cnnc1SCC(=O)Nc1ccccc1F	/	1	/	-7	0.8
Cn1nnnc1SCCNC/C=C/c1ccccc1	103	1.1	94	32	1
CCOCC(=O)N1CCN(c2ccc([N+](=O)[O-])cc2)CC1	98	1	89	6	0.9
Cc1ccc2nc3c(cc(S(=O)(=O)c4ccccc4)c(=N)n3Cc3ccco3)c(=O)n2c1	/	1.3	/	81*	1
CC(C)N(CCc1ccncc1)C(=O)Nc1ccc(F)cc1	107	1	92	-4	1.1
N#C/C(=C(/O)COC(=O)CCc1ccc(S(=O)(=O)N2CCOCC2)cc1)c1nc2ccccc2[nH]1	4	0.9	5.7*	6	0.7
O=C(NNc1c2ccccc2nc2ccccc12)c1ccc(O)cc1O	63	1	66	99*	1.1
CCOc1ccc(NC(=O)CC2C(=O)N(C)C(=S)N2CCCc2ccccc2)cc1 (configuration not stated)	72	0.9	79	78*	0.9
CCCCNC(=O)C1CCN(Cc2ccc(OCc3ccccc3)cc2)CC1	77	1	70	82*	1
N#Cc1ccc(N2Cc3ccccc3C2=NC(=O)c2cccnc2Cl)cc1	92	1.3	101	-3	1.3
OCC1(CCOc2ccccc2)CCN(Cc2cccn2-c2ncccn2)CC1	/	0.9	/	30	1
SMILES	HCT116 PTEN-null	PMI act	HCT116 bCat-KO	L major viab	PMI act satM6P
CCn1c(CCCc2ccc(OC)c(C)c2)n[nH]c1=S	/	1	/	30	1
Cc1cc(C)cc(OCCCOc2cccc3cccnc23)c1	72	1	79	82*	0.9
O=C(Nc1ccc(N2CCN(C(=O)c3ccco3)CC2)c(Cl)c1)c1cc2ccccc2o1	3.2*	0.8	2.8*	96*	0.8
O=C(C1=C[C@@H](c2csc3ccccc23)C[C@@H](OCc2ccc(CO)cc2)O1)N1CCN(Cc2ccc3c(c2)OCO3)CC1	/	0.8	/	73*	0.8
Cc1ccc(Nc2nnc(SCC(=O)N(C)C3CCS(=O)(=O)C3)s2)cc1 (configuration not stated)	/	0.9	/	56*	0.9
CCn1c(SCCC#N)nnc1-c1ccncc1	95	0.9	105	-5	0.9
Brc1ccc(OCc2ccccc2)c(CNCc2ccncc2)c1	48	1	48	94*	1.1
CC(C)(C)c1ccc(/C=C/C(=O)Nc2ccncc2)cc1	42	0.8	37	88*	0.9
COCCCNCCCCOc1ccc(C)cc1[N+](=O)[O-]	88	1.1	85	99*	1.1
CN1C(=O)NC(c2ccccc2)C2=C1CN(Cc1ccco1)C2=O (configuration not stated)	91	1.1	87	-8	1
Cc1ccc(C(=O)c2cnc3ccccc3c2-c2ccccc2)cc1	92	1	80	57*	0.8
O=C(NCCCn1ccnc1)C(=O)NCC(c1cccnc1)N1CCN(c2ccc(F)cc2)CC1 (configuration not stated)	89	0.9	94	-1	0.9
COc1cc(C(=O)O/N=C2/C=C(C)C(=O)C=C2C)cc(OC)c1OC	6	0.7	3.6*	93*	0.5
COC(=O)c1ccc(COc2ccccc2/C=C(\C#N)C(=O)Nc2ccc(C)cc2C)cc1	74	1	79	10	1.1
Cc1sc(NC(=O)Cc2ccc3c(c2)OCO3)nc1-c1ccc2c(c1)CCN2C(=O)c1ccc(F)cc1	71	0.8	56	87*	0.9
O=C(Nc1ccccc1)Nc1ccc(Br)c(Cl)c1	17	1.1	22	48	1.1
O=C1CC(c2cccc([N+](=O)[O-])c2)c2c(ccc3ccccc23)N1 (configuration not stated)	26	1.1	23	100*	1
Cc1ccc(NC(=S)Nc2nc(CC(=O)Nc3ccccc3)cs2)cc1	89	1	80	6	0.9
CCCn1c(CCc2ccccc2)n[nH]c1=S	/	1	/	-6	1
Cc1ccccc1Cn1cc(NC(=O)CCCn2nc([N+](=O)[O-])cc2C)cn1	/	1	/	-8	1
CCOc1ccc2nc(N3CCC(C(=O)N4CCN(C5CCCCC5)CC4)CC3)sc2c1	65	1	59	95*	1.1
CCOc1cc(/C=C2\SC(=N)N(c3nccs3)C2=O)ccc1OCCN1CCOCC1	16	1	20	97*	1
